The text below walks through data of PMC2810141 (Biochemistry, 2008).

“Also recorded” adds a separate entry of the source.

For experiment [1], the target named is T1, human P4H (Homo sapiens, UniProt P13674). In words: HPLC-based assay of P4H enzymatic activity. Format: biochemical. The conditions noted are these: for Product formation as substrate for P4H: HPLC (for Mtp also mass spectrometry), data not shown; for Substrate or Inhibitor: PEG-Gly–Tyr–Yaa–GlyOEt, 50 mM Tris–HCl pH 7.8, P4H 90 nM, α-ketoglutarate 500 μM; for Substrate or Inhibitor / kcat / Km / kcat/KM / kcat/KM relative to that of the Pro-containing peptide: HPLC-based assay; for Substrate or Inhibitor / kcat / Km / kcat/KM: 5 min, 30 °C; for kcat / Km / kcat/KM: pH 7.8, P4H 90 nM, substrate 0.05–3 mM, mean ± SE of three replicates; for kcat / Km: Michaelis–Menten fit. In a few lines: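 Human P4H from a previously reported preparation at 90 nM, in 50 mM Tris–HCl pH 7.8 with BSA 1 mg/mL, catalase 100 μg/mL, DTT 100 μM, ascorbate 2 mM, FeSO4 50 μM and α-ketoglutarate 500 μM. Started with tetrapeptide (0.05–3 mM; ethanol stock), run 5 min at 30 °C, then boiled 60 s. Triplicates. C18 HPLC; substrate:product ratio from A214; Michaelis–Menten fit.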

Experiment [2] has as its target T1, human P4H. The experiment can be described thus: [14C]CO2-release assay from [1-14C]α-ketoglutarate. Format: biochemical. The conditions noted are these: substrate at 10% of KM; duplicate. In a few lines: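 Release of [14C]CO2 from [1-14C]α-ketoglutarate. Component levels as in the HPLC assay, except P4H at 395 nM. Each peptide tested at 10% of its KM from the HPLC assay. Run in duplicate; the decarboxylation rate without peptide was subtracted. Rate (μM/min) expressed as % of the Pro-containing peptide.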

The subject of the next experiment is P4H. The conditions noted are these: binds to the enzyme, not hydroxylated; ref [33]; cited from earlier work.

T1 sequence (P13674 18-534): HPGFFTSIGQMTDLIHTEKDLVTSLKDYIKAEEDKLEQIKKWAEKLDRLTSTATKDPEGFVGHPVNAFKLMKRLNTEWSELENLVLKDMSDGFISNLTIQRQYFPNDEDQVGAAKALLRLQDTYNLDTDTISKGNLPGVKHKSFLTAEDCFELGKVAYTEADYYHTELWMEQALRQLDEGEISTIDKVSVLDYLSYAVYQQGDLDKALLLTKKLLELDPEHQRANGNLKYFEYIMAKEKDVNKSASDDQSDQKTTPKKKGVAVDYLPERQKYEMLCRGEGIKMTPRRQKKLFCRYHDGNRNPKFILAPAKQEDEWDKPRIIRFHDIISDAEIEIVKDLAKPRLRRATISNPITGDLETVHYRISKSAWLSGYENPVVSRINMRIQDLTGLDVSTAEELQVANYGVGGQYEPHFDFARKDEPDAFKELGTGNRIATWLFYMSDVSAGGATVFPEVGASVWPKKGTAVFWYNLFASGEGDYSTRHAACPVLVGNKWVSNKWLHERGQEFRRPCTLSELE
T1 sequence (P07237 18-508 partner): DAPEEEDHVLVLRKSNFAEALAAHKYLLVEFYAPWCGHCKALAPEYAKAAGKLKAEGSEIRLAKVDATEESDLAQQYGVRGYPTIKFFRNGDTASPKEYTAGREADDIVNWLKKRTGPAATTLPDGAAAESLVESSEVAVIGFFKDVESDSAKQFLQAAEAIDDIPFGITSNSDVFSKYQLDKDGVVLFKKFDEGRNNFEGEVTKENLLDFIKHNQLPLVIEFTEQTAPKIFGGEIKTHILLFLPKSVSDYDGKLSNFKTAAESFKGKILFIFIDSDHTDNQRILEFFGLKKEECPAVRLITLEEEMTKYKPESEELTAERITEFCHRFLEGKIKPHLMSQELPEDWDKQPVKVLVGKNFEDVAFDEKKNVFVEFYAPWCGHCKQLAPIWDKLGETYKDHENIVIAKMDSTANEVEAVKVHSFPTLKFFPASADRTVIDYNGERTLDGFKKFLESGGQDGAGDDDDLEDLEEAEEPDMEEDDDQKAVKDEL

Consider Cbz-Gly–Tyr–Mtp–GlyOEt, for which, at human P4H [1], the “Product formation as substrate for P4H” value is “No product was detected” and the “Substrate or Inhibitor” value is recorded as “Neither”.

In the case of PEG-Gly–Tyr–Kep–GlyOEt, at human P4H [1], the “Product formation as substrate for P4H” value was “not found to be a substrate” and the “Substrate or Inhibitor” value was “neither substrates nor inhibitors; also recorded: Neither”.

In general, kcat refers to the maximal rate divided by the concentration of active sites. What is called Km is the concentration of substrate that gives half-maximal velocity. As to PEG-Gly–Tyr–Pro–GlyOEt, the “% of Pro (rate of CO2 release)” value on human P4H [2] is recorded as 100%. Also, on human P4H [1], the kcat came to 6 s⁻¹, the kcat/KM is reported as 10 ± 0.6 10^3 M^−1s^−1 and the “Substrate or Inhibitor” value is “Substrate”. Moreover, on human P4H [1] (SEM), the Km was 580 ± 30 µM and the kcat is 6 ± 0.12 s⁻¹. Moreover, the “kcat/KM relative to that for dansyl-Gly–Phe–Pro–GlyOEt” value on human P4H [1] (comparator value from ref [18]) came to 3 fold.

As to PEG-Gly–Tyr–Thp–GlyOEt, the “% of Pro (rate of CO2 release)” value on human P4H [2] was 6%. Besides, on human P4H [1], the “kcat/KM relative to that of the Pro-containing peptide” value is given as 12%, the kcat/KM is reported as 1.2 ± 0.3 10^3 M^−1s^−1 and the “Substrate or Inhibitor” value was “Substrate”. On human P4H [1] (SEM), the Km is 6400 ± 1400 µM and the catalytic constant (kcat) amounted to 7.83 ± 0.983 s⁻¹.

Turning to PEG-Gly–Tyr–flp–GlyOEt, the “% of Pro (rate of CO2 release)” value on human P4H [2] is given as 26%. Besides, at human P4H [1], the “Product formation as substrate for P4H” value is reported as “No product formation was detected”, the “kcat/KM relative to that of the Pro-containing peptide” value is recorded as 27%, the turnover number (kcat) was 4.17 s⁻¹ and the kcat/KM was 2.7 ± 0.5 10^3 M^−1s^−1. Also, at human P4H [1], the “Substrate or Inhibitor” value is given as “Substrate”. Besides, at human P4H [1] (SEM), the Michaelis-Menten constant (Km) was found to be 1600 ± 300 µM and the kcat stood at 4.17 ± 0.35 s⁻¹.

On to polyproline, for which, in the experiment with P4H, the “Inhibition of P4H enzymatic activity” value is given as “competitive inhibitor”.
